Measurements: ChEMBL document CHEMBL1123786, “Design of nonpeptidal ligands for a peptide receptor: cholecystokinin antagonists” (J Med Chem, 1987)

Assays:
[1] = target: GABA-A receptor; anion channel; assay: Displacement of [3H]diazepam from rat brain GABA-A benzodiazepine receptor
[2] = target: T1, Cholecystokinin receptor (Rattus norvegicus, UniProt P30551+P30553); type: protein assay
T1 sequence (P30551 whole entry): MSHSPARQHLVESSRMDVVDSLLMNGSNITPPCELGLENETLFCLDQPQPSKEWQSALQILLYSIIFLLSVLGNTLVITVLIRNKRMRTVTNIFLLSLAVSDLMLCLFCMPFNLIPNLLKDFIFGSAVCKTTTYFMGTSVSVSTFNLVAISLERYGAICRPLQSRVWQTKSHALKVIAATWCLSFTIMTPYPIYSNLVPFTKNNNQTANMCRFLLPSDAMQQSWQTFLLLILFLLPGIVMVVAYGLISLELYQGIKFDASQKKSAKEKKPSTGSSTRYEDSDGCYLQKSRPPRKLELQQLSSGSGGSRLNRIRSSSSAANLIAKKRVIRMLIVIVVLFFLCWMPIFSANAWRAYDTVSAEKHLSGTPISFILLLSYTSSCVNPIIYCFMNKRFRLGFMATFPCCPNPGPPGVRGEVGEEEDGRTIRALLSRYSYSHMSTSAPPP
T1 sequence (P30553 whole entry): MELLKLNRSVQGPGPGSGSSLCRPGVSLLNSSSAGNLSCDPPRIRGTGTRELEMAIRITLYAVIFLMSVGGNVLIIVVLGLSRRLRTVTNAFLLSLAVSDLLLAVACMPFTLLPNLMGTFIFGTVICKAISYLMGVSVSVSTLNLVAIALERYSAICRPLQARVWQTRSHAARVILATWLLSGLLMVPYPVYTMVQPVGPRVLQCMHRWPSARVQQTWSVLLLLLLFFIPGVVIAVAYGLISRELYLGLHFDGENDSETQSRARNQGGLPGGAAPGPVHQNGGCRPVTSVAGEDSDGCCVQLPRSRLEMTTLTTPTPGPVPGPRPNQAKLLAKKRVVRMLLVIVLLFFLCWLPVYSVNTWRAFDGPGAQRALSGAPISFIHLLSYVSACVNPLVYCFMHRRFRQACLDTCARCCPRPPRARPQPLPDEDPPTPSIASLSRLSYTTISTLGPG

[3] = tested on: Mus musculus; assay: In vivo activity on the basis of the ability to antagonize CCK-8 inhibition of charcoal meal gastric emptying in mice after intraperitoneal administration; type: functional; conditions: Stomach, ip
Procedure, shortened: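 Mice dosed intraperitoneally 1 h before CCK-8 (80 μg/kg, sc), N ≥ 10/dose. A charcoal meal was given 5 min after CCK-8 and gastric emptying was measured 5 min later. ED50 was derived by regression from at least three dose levels.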

[4] = tested on: Mus musculus; assay: In vivo activity on the basis of the ability to antagonize CCK-8 inhibition of charcoal meal gastric emptying in mice after oral administration; type: functional; conditions: Stomach
Procedure, shortened: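 Oral dosing of mice (N ≥ 10/dose) 1 h before sc CCK-8 at 80 μg/kg. The charcoal meal followed CCK-8 by 5 min, with gastric emptying scored 5 min after that. ED50 was obtained by regression analysis using at least three dose levels.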

[5] = organism: Rattus norvegicus; assay: Selectivity of binding to pancreatic CCK and brain benzodiazepine receptors, ratio of IC50
[6] = target: GABA-A receptor; anion channel; assay: Displacement of [3H]flunitrazepam from GABA-A benzodiazepine receptor of guinea pig brain; set-up: species or system Cavia porcellus

Structure (SMILES): CN1C(=O)CN=C(c2ccccc2F)c2cc([N+](=O)[O-])ccc21 [FLUNITRAZEPAM]
- IC50 [1]: 0.0017 µM

Structure (SMILES): CN1C[C@@H](CC2N=C(c3ccccc3)c3ccccc3N(C)C2=O)c2ccccc21 (stereo partly drawn)
- IC50 [2]: 13 µM

Structure (SMILES): O=C1Nc2ccc(Cl)cc2C(c2ccccc2)=N[C@@H]1Cc1c[nH]c2ccccc12
- ED50 [3]: 88 mg/kg
- IC50 [2]: 3.4 µM
- IC50 [1]: > 100 µM
- ED50 [4]: > 300 mg/kg

Structure (SMILES): O=C1Nc2ccccc2C(c2ccccc2F)=NC1C[C@@H]1CNc2ccccc21 (stereo partly drawn)
- IC50 [2]: 11 µM

Structure (SMILES): CN1C(=O)[C@@H](Cc2cn(C(=O)c3ccc(Cl)cc3)c3ccccc23)N=C(c2ccccc2F)c2ccccc21
- IC50 [2]: 11 µM

Structure (SMILES): CC(C)CCN1C(=O)[C@@H](Cc2c[nH]c3ccccc23)N=C(c2ccccc2F)c2ccccc21
- IC50 [2]: ~ 100 uM

Structure (SMILES): Fc1ccccc1C1=N[C@H](Cc2c[nH]c3ccccc23)CNc2ccccc21
- IC50 [2]: 4 µM

Structure (SMILES): CN1C(=O)[C@@H](Cc2cn(C)c3ccccc23)N=C(c2ccccc2F)c2ccccc21
- ED50 [3]: 18 mg/kg
- IC50 [2]: 0.36 µM
- ED50 [4]: 39 mg/kg

Structure (SMILES): CCN1C(=O)[C@@H](Cc2c[nH]c3ccccc23)N=C(c2ccccc2F)c2ccccc21
- IC50 [2]: 0.3 µM

Structure (SMILES): CN1CC(CC2N=C(c3ccccc3)c3ccccc3N(C)C2=O)c2ccccc21 (stereo not drawn)
- IC50 [2]: 10 µM

Structure (SMILES): CCCCCN1C(=O)[C@@H](Cc2c[nH]c3ccccc23)N=C(c2ccccc2F)c2ccccc21
- IC50 [2]: ~ 100 uM

Structure (SMILES): O=C1Nc2ccc(Cl)cc2C(c2ccccc2)=N[C@@H]1Cc1ccc(OCc2ccccc2)cc1
- IC50 [2]: > 100 µM

Structure (SMILES): O=C1Nc2ccc(Cl)cc2C(c2ccccc2)=N[C@@H]1COCc1ccccc1
- IC50 [2]: 60 µM

Structure (SMILES): O=C(O)CCN1C(=O)[C@@H](Cc2c[nH]c3ccccc23)N=C(c2ccccc2F)c2ccccc21
- IC50 [2]: 1.4 µM

Structure (SMILES): CN1C(=O)[C@@H](Cc2c[nH]c3ccccc23)N=C(c2ccccc2)c2ccccc21
- IC50 [2]: 0.3 µM

Structure (SMILES): O=C(O)CN1C(=O)[C@@H](Cc2c[nH]c3ccccc23)N=C(c2ccccc2F)c2ccccc21
- IC50 [2]: 0.3 µM
- IC50 [1]: > 100 µM
- Ratio [5]: < 0.003
- ED50 [4]: 42 mg/kg

Structure (SMILES): O=C1Nc2ccc(Cl)cc2C(c2ccccc2)=N[C@@H]1Cc1ccccc1
- IC50 [2]: 80 µM

Structure (SMILES): O=C1Nc2ccccc2C(c2ccccc2F)=N[C@@H]1Cc1c[nH]c2ccccc12
- ED50 [3]: 41 mg/kg
- IC50 [2]: 0.5 µM
- IC50 [1]: > 100 µM
- ED50 [4]: 104 mg/kg

Structure (SMILES): CN1C(=O)[C@@H](Cc2cn(Cc3ccccc3)c3ccccc23)N=C(c2ccccc2)c2cc(Cl)ccc21
- IC50 [2]: ~ 150 uM

Structure (SMILES): O=C1[C@@H](Cc2c[nH]c3ccccc23)N=C(c2ccccc2F)c2ccccc2N1CC1CC1
- IC50 [2]: 2.2 µM

Structure (SMILES): O=C1Nc2ccccc2C(c2ccccc2F)=NC1Cc1ccsc1 (stereo not drawn)
- IC50 [2]: 33 µM

Structure (SMILES): SC1=Nc2ccc(Cl)cc2C(c2ccccc2)=N[C@@H]1Cc1c[nH]c2ccccc12
- IC50 [2]: 4.5 µM

Structure (SMILES): O=C1Nc2ccc(Cl)cc2C(c2ccccc2)=NC1Cc1cccc2ccccc12 (stereo not drawn)
- IC50 [2]: 23 µM

Structure (SMILES): CN1C(=O)[C@@H](Cc2cn(C)c3ccccc23)N(C(=O)c2ccc(Cl)cc2)C(c2ccccc2F)c2ccccc21 (stereo partly drawn)
- IC50 [2]: > 100 µM

Structure (SMILES): CC(C)CC(NC(=O)OC(C)(C)C)C(=O)N1CC(CC2N=C(c3ccccc3)c3ccccc3NC2=O)c2ccccc21 (stereo not drawn)
- IC50 [2]: 4.7 µM

Structure (SMILES): NC(=O)CN1C(=O)[C@@H](Cc2c[nH]c3ccccc23)N=C(c2ccccc2F)c2ccccc21
- IC50 [2]: 2.1 µM

Structure (SMILES): O=C1Nc2ccccc2C(c2ccccc2F)=NC1c1ccsc1 (stereo not drawn)
- IC50 [2]: > 100 µM

Structure (SMILES): CC1=N[C@H](Cc2c[nH]c3ccccc23)C(=O)Nc2ccccc21
- IC50 [2]: 48 µM
- IC50 [1]: > 100 µM

Structure (SMILES): CC(C)CC(N)C(=O)N1CC(CC2N=C(c3ccccc3)c3ccccc3NC2=O)c2ccccc21.Cl (stereo not drawn)
- IC50 [2]: 6.6 µM

Structure (SMILES): O=C1Nc2ccccc2C1C[C@H]1N=C(c2ccccc2)c2cc(Cl)ccc2NC1=O (stereo partly drawn)
- IC50 [2]: 24 µM

Structure (SMILES): O=C(O)c1ccccc1C1=N[C@H](Cc2c[nH]c3ccccc23)C(=O)Nc2ccccc21
- IC50 [2]: 18 µM

Structure (SMILES): O=C1[C@@H](Cc2c[nH]c3ccccc23)N=C(c2ccccc2F)c2ccccc2N1CC(F)(F)F
- IC50 [2]: 3.6 µM

Structure (SMILES): O=C1Nc2ccccc2C(c2ccccc2F)=NC1Cc1c[nH]c2cc(F)ccc12 (stereo not drawn)
- IC50 [2]: 1.3 µM

Structure (SMILES): CN1C(=O)[C@@H](Cc2cn(C)c3ccccc23)N=C(c2ccccc2)c2ccccc21
- IC50 [2]: 0.1 µM

Structure (SMILES): CN1C(=O)/C(=C/c2ccsc2)N=C(c2ccccc2)c2ccccc21
- IC50 [2]: 100 µM

Structure (SMILES): O=C1Nc2ccccc2C(c2ccccc2)=NC1Cc1c[nH]c2ccc(Br)cc12 (stereo not drawn)
- IC50 [2]: 2.9 µM

Structure (SMILES): N#CCCN1C(=O)[C@@H](Cc2c[nH]c3ccccc23)N=C(c2ccccc2F)c2ccccc21
- IC50 [2]: 0.7 µM

Structure (SMILES): CC(C)C[C@@H]1N[C@H]2N(C1=O)c1ccccc1[C@@]2(O)C[C@@H]1NC(=O)c2ccccc2-n2c1nc1ccccc1c2=O [ASPERLICIN]
- IC50 [1]: 50 µM
- Ratio [5]: 0.028
- ED50 [4]: > 300 mg/kg

Structure (SMILES): CCOC(=O)CN1C(=O)[C@@H](Cc2c[nH]c3ccccc23)N=C(c2ccccc2F)c2ccccc21
- IC50 [2]: 8.3 µM

Structure (SMILES): O=C1[C@@H](Cc2c[nH]c3ccccc23)N=C(c2ccccc2)c2cc(Cl)ccc2N1Cc1ccccc1
- IC50 [2]: > 100 µM

Structure (SMILES): O=C1Nc2ccccc2C(c2ccccc2F)=NC1C[C@H]1CNc2ccccc21 (stereo partly drawn)
- IC50 [2]: 17 µM

Structure (SMILES): O=C1Nc2ccccc2C(c2ccccc2)=N[C@@H]1Cc1c[nH]c2ccccc12
- IC50 [2]: 1.2 µM
- IC50 [1]: > 100 µM
- ED50 [4]: > 150 mg/kg

Structure (SMILES): O=C1[C@H](Cc2c[nH]c3ccccc23)N=C(c2ccccc2)c2cc(Cl)ccc2N1Cc1ccccc1
- IC50 [2]: > 100 µM

Structure (SMILES): O=C1Nc2ccc(Cl)cc2C(c2ccccc2)=NC1Cc1ccc2ccccc2c1 (stereo not drawn)
- IC50 [2]: 49 µM

Structure (SMILES): O=C1Nc2ccccc2C(c2ccccc2F)=N[C@H]1Cc1c[nH]c2ccccc12
- IC50 [2]: 10.6 µM

Structure (SMILES): O=C1Nc2ccc(Cl)cc2C(c2ccccc2)N[C@@H]1Cc1c[nH]c2ccccc12 (stereo partly drawn)
- IC50 [2]: 12 µM

Structure (SMILES): CN1C(=O)[C@@H](Cc2c[nH]c3ccccc23)N=C(c2ccccc2)c2cc(Cl)ccc21
- IC50 [2]: 1.4 µM

Structure (SMILES): O=C1Nc2ccc(Cl)cc2C(c2ccccc2)=N[C@H]1Cc1c[nH]c2ccccc12
- IC50 [2]: 32 µM
- IC50 [1]: 5.6 µM
- ED50 [4]: > 150 mg/kg

Structure (SMILES): O=C1Nc2ccccc2C(c2ccccc2)=NC1C[C@@H]1CNc2ccccc21 (stereo partly drawn)
- IC50 [2]: 3.2 µM

Structure (SMILES): O=C1Nc2ccc(Cl)cc2C(c2ccccc2Cl)=N[C@@H]1Cc1c[nH]c2ccccc12
- ED50 [3]: 119 mg/kg
- IC50 [2]: 5 µM
- IC50 [1]: > 180 µM
- ED50 [4]: > 600 mg/kg

Structure (SMILES): CN(C)CCN1C(=O)[C@@H](Cc2c[nH]c3ccccc23)N=C(c2ccccc2F)c2ccccc21
- IC50 [2]: ~ 100 uM

Structure (SMILES): CN1C(=O)[C@@H](Cc2c[nH]c3ccccc23)N=C(c2ccccc2F)c2ccccc21
- IC50 [6]: > 100 µM
- ED50 [3]: 15 mg/kg
- IC50 [2]: 0.27 µM
- ED50 [4]: 25 mg/kg

Structure (SMILES): CC(C)C[C@H]1N=C(c2ccccc2)c2cc(Cl)ccc2NC1=O
- IC50 [2]: 42 µM

Structure (SMILES): CC(=O)N1C(Cc2cn(C)c3ccccc23)C(=O)N(C)c2ccccc2[C@@H]1c1ccccc1F (stereo partly drawn)
- IC50 [2]: ~ 100 uM

Structure (SMILES): CN1C(=O)/C(=C\c2ccsc2)N=C(c2ccccc2)c2ccccc21
- IC50 [2]: 25 µM

Structure (SMILES): O=C1Nc2ccccc2C(c2ccccc2F)=NC1Cc1c[nH]c2ccc(F)cc12 (stereo not drawn)
- IC50 [2]: 1.4 µM

Structure (SMILES): O=C1CN=C(c2ccccc2Cl)c2cc([N+](=O)[O-])ccc2N1 [CLONAZEPAM]
- IC50 [2]: > 100 µM
- IC50 [1]: 0.0017 µM
- Ratio [5]: > 58000

Structure (SMILES): O=C1Nc2ccccc2C(c2ccccc2)=NC1C[C@H]1CNc2ccccc21 (stereo partly drawn)
- IC50 [2]: 21 µM

Structure (SMILES): Cc1nnc2n1-c1ccccc1C(c1ccccc1F)=N[C@@H]2Cc1c[nH]c2ccccc12
- IC50 [6]: 0.8 µM
- IC50 [2]: 1.2 µM
- Ratio [5]: 1.5
- ED50 [4]: 76 mg/kg
